We go through 2 compounds from ChEMBL document CHEMBL1145082 (J Med Chem, 2003).

By EC50 is commonly meant the concentration giving half of the maximal effect. The term IC50 denotes the concentration at which inhibition is half-maximal.

Molecules are shown by their SMILES. Some results are limits rather than exact numbers.

The nature of assay [1]: Increased glycogen synthase activity in HEK293 cells. Particulars: Homo sapiens. The class given is functional, cell-based. Put shortly: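 HEK293 cells starved of serum and glucose for 3 h, then exposed to compound or vehicle for 90 min at 37 °C. Cells lysed by three freeze–thaw cycles and lysates clarified. GS activity read as 14C-UDP-glucose incorporation into glycogen, with and without glucose 6-phosphate. EC50 from 6–10 concentrations; ≥3 experiments in duplicate; mean ± SEM.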

Assay [2] has as its target Tyrosine-protein kinase Lyn (Homo sapiens) (UniProt P07948). The experiment in a line: Inhibition of Protein tyrosine kinase Lyn at 10 uM. Details: scale not given: the % may be the effect or the level left. Put shortly: (§1)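 Outsourced selectivity panel. Each kinase phosphorylated its own peptide or protein substrate in the presence of 10 µM compound and 10 µM ATP, within the linear time range. Activity given as mean percent of control incubations from duplicate determinations.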

Assay [3] concerns the target Tyrosine-protein kinase Blk (Homo sapiens) (UniProt P51451). Kind of assay: Inhibition of Blk (B lymphocyte kinase) at 10 uM. Details: scale not given: the % may be the effect or the level left. The essentials:
as §1

Assay [4] can be described thus: Inhibition of Vascular endothelial growth factor receptor 2. Details: species or system Homo sapiens. The essentials:
(§2)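 Reaction started with 30–150 ng kinase, run 1 h at 30 °C. Peptides captured on streptavidin plates and counted. IC50 from 6–10 concentrations; ≥3 experiments in duplicate; ± SEM.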

Assay [5] has as its target Protein kinase C beta type (Homo sapiens, UniProt P05771). Kind of assay: Inhibition of human Protein kinase C beta 2 at 10 uM. Details: scale not given: the % may be the effect or the level left. The essentials: as §1
Assay [6] addresses Serine/threonine-protein kinase N2 (Homo sapiens) (UniProt Q16513). The experiment in a line: Inhibition of human protein kinase C-related protein kinase 2 (PRK2) at 10 uM. Details: scale not given: the % may be the effect or the level left. Put shortly:
(§3)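 Upstate kinase selectivity panel: each kinase phosphorylated its peptide or protein substrate with 10 µM compound present and 10 µM ATP. Reactions were linear with time. Activity is reported as the mean percentage of control incubations, from duplicate determinations.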

The target of assay [7] is Tyrosine-protein kinase SYK (Homo sapiens) (UniProt P43405). Kind of assay: Inhibition of Syk protein tyrosine kinase at 10 uM. Details: scale not given: the % may be the effect or the level left. The essentials: as §1
The target of assay [8] is Mitogen-activated protein kinase 8 (Homo sapiens) (UniProt P45983). The experiment in a line: Inhibition of human JNK1-alpha-1 at 10 uM. Details: scale not given: the % may be the effect or the level left. The essentials:
as §1

Assay [9] has as its target Mitogen-activated protein kinase 11 (Homo sapiens) (UniProt Q15759). Kind of assay: Inhibition of human Stress activated protein kinase 2b at 10 uM. Details: scale not given: the % may be the effect or the level left. Put shortly:
as §3

For assay [10], the target named is Dual specificity mitogen-activated protein kinase kinase 6 (Homo sapiens) (UniProt P52564). The experiment in a line: Inhibition of human Mitogen activated protein kinase kinase 6 at 10 uM. Details: scale not given: the % may be the effect or the level left. Put shortly:
as §1

The target of assay [11] is Protein kinase C theta type (Homo sapiens, UniProt Q04759). Kind of assay: Inhibition of Protein kinase C theta at 10 uM. Details: scale not given: the % may be the effect or the level left. The essentials: as §1
The target of assay [12] is AMP-activated protein kinase, AMPK (Homo sapiens) (UniProt P54646+O43741+P54619+Q9UGJ0+Q9Y478+Q13131+Q9UGI9). The experiment in a line: Inhibition of rat liver AMP-activated Protein Kinase at 10 uM. Details: scale not given: the % may be the effect or the level left. Particulars: target entry is the homologue from another species. Put shortly: as §3
The target of assay [13] is Cyclin-dependent kinase 2 (Homo sapiens, UniProt P24941). The experiment in a line: Inhibition of Cyclin-dependent kinase 2 (CDK2). The essentials:
as §2

Assay [14] addresses Insulin receptor (Homo sapiens) (UniProt P06213). The experiment in a line: Inhibition of Insulin receptor at 10 uM. Details: scale not given: the % may be the effect or the level left. Put shortly: as §1
The next assay is filed under the species Bos taurus. Kind of assay: Inhibition of bovine Protein kinase A at 10 uM. Details: scale not given: the % may be the effect or the level left. The essentials:
as §1

Assay [15] concerns the target Mitogen-activated protein kinase 9 (Homo sapiens) (UniProt P45984). The experiment in a line: Inhibition of human c-Jun N-terminal kinase 2-alpha 2 at 10 uM. Details: scale not given: the % may be the effect or the level left. The essentials: as §3
Assay [16] deals with Ribosomal protein S6 kinase alpha-3 (Homo sapiens) (UniProt P51812). The experiment in a line: (§4) Inhibition of Ribosomal S6 kinase 3 at 10 uM. The essentials:
as §1

Assay [17] deals with Protein kinase C gamma type (Homo sapiens, UniProt P05129). Kind of assay: Inhibition of Protein kinase C gamma (PKC-gamma). The essentials: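 Recombinant human PKCα, PKCγ or PKCβII (5–10 mU) phosphorylating histone H1 (0.1 mg/mL) with 33P-ATP, total ATP 10 µM. Buffer 50 mM Hepes pH 7.4 with Triton X-100, CaCl2, Mg acetate, phosphatidylserine and diacylglycerol. Run 40 min at room temperature, stopped with phosphoric acid, then P30 filter counting. IC50 from 6–10 concentrations; ≥3 experiments in duplicate; ± SEM.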

In assay [18] the target is Casein kinase II (Homo sapiens) (UniProt P67870+P68400+P19784). Kind of assay: Inhibition of human Casein kinase II at 10 uM. The class given is protein-complex assay. Details: scale not given: the % may be the effect or the level left. Put shortly: as §1
In assay [19] the target is RAC-alpha serine/threonine-protein kinase (Homo sapiens) (UniProt P31749). The experiment in a line: Inhibition of human Protein kinase B alpha at 10 uM. Details: scale not given: the % may be the effect or the level left. The essentials: as §1
For assay [20], the target named is Mitogen-activated protein kinase 8 (Homo sapiens) (UniProt P45983). Kind of assay: Inhibition of human c-Jun N-terminal kinase 1-alpha 1 at 10 uM. Details: scale not given: the % may be the effect or the level left. The essentials: as §3
Assay [21] deals with Serine/threonine-protein kinase N2 (Homo sapiens) (UniProt Q16513). The experiment in a line: Inhibition of human Protein kinase C related kinase 2 (PRK2) at 10 uM. Details: scale not given: the % may be the effect or the level left. The essentials:
as §1

Assay [22] deals with Mitogen-activated protein kinase 1 (Homo sapiens) (UniProt P28482). Kind of assay: Inhibition of human Mitogen-activated protein kinase 1 at 10 uM. Details: scale not given: the % may be the effect or the level left. The essentials:
as §1

Assay [23] deals with Ribosomal protein S6 kinase alpha-3 (Homo sapiens) (UniProt P51812). The description is as §4. Details: scale not given: the % may be the effect or the level left. Put shortly: as §1

Tyrosine-protein kinase Lyn (Homo sapiens), sequence (P07948 2-512 limits assumed): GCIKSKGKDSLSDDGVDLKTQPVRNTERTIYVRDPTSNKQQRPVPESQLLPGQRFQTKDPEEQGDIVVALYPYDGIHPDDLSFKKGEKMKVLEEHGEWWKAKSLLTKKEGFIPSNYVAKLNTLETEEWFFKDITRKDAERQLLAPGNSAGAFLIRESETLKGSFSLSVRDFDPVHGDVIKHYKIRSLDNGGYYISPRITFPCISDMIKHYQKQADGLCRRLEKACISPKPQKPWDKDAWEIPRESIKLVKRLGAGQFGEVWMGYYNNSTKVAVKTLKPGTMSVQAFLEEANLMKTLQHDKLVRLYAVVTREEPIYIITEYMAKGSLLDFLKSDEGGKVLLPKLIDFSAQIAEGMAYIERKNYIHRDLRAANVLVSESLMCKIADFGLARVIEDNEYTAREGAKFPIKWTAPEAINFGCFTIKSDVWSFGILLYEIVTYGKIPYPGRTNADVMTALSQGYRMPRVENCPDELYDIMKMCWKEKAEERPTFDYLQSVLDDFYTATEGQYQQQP
Protein kinase C beta type, sequence (P05771 2-671 limits assumed): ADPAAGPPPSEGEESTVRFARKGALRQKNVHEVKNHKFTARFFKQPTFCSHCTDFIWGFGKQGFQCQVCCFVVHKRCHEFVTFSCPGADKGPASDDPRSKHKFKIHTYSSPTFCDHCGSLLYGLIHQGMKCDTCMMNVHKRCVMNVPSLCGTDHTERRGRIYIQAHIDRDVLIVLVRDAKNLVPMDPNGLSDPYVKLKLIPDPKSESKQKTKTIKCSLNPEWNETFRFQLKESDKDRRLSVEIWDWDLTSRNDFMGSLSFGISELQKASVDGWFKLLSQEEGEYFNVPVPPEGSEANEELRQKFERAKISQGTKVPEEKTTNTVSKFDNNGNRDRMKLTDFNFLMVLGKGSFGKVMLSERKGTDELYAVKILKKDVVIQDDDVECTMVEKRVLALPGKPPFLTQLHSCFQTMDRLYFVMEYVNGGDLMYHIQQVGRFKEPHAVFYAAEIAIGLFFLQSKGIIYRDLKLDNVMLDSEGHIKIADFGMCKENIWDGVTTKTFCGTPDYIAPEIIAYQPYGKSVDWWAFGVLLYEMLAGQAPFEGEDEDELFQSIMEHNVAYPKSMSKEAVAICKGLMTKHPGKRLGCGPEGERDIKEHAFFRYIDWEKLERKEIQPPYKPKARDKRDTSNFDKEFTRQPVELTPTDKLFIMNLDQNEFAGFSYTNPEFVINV
Mitogen-activated protein kinase 9 (Homo sapiens), sequence (P45984 whole entry, looked up): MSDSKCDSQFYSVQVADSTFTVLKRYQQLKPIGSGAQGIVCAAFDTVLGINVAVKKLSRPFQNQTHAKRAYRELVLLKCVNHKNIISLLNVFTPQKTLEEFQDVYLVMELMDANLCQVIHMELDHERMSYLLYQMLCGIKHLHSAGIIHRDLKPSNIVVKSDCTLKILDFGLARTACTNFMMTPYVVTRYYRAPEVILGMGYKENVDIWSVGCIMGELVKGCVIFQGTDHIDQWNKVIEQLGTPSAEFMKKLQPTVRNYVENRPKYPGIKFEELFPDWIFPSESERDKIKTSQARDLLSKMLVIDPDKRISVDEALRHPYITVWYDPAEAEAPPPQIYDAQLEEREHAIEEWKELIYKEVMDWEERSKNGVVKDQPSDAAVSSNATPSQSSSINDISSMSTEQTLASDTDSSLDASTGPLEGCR
Serine/threonine-protein kinase N2 (Homo sapiens), sequence (Q16513 whole entry, looked up): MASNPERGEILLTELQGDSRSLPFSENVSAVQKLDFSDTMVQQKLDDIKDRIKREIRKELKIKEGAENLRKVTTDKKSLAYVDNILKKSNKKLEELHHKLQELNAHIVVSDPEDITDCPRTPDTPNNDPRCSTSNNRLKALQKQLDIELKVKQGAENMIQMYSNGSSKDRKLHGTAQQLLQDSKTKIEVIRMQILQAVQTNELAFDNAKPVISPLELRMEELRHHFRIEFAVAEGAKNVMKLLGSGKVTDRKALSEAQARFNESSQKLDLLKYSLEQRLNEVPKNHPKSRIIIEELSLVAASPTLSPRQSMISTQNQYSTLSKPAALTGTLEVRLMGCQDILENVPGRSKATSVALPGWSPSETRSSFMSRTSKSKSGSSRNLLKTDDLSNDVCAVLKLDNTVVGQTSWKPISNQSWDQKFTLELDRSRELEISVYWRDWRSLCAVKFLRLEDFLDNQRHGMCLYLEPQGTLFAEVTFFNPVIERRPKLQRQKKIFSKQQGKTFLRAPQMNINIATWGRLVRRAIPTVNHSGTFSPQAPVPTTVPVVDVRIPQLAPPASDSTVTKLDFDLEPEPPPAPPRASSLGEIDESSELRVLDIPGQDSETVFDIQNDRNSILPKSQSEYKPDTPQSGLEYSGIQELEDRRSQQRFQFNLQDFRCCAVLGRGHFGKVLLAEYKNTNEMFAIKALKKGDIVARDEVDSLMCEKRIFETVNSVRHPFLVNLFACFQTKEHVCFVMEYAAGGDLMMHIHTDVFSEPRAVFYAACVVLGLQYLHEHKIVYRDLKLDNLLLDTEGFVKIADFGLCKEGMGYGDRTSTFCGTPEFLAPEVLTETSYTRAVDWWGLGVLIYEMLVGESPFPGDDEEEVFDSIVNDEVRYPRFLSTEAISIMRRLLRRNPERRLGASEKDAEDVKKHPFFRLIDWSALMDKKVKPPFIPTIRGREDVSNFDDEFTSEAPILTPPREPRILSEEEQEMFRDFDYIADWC
RAC-alpha serine/threonine-protein kinase (Homo sapiens), sequence (P31749 whole entry): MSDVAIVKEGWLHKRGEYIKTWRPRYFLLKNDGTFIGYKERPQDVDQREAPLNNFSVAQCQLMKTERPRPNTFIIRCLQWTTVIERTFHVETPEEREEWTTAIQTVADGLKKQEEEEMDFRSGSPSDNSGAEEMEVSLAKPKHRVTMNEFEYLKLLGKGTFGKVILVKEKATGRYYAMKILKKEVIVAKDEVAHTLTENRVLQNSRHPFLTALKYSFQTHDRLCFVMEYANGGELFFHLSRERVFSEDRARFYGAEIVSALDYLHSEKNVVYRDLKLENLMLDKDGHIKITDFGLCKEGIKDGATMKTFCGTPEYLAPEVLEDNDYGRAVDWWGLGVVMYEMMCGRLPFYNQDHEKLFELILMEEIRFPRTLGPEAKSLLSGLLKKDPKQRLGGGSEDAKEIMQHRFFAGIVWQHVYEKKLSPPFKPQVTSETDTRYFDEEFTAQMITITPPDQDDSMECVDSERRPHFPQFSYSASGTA
Dual specificity mitogen-activated protein kinase kinase 6 (Homo sapiens), sequence (P52564 whole entry): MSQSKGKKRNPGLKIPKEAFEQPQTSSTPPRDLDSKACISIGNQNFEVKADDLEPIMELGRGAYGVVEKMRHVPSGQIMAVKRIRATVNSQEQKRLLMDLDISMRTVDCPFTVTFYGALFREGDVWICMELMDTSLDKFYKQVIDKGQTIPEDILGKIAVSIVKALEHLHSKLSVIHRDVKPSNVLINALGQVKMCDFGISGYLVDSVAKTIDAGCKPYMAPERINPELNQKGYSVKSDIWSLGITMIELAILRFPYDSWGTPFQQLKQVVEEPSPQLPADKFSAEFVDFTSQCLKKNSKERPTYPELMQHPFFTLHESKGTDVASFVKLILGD
Protein kinase C theta type, sequence (Q04759 whole entry, looked up): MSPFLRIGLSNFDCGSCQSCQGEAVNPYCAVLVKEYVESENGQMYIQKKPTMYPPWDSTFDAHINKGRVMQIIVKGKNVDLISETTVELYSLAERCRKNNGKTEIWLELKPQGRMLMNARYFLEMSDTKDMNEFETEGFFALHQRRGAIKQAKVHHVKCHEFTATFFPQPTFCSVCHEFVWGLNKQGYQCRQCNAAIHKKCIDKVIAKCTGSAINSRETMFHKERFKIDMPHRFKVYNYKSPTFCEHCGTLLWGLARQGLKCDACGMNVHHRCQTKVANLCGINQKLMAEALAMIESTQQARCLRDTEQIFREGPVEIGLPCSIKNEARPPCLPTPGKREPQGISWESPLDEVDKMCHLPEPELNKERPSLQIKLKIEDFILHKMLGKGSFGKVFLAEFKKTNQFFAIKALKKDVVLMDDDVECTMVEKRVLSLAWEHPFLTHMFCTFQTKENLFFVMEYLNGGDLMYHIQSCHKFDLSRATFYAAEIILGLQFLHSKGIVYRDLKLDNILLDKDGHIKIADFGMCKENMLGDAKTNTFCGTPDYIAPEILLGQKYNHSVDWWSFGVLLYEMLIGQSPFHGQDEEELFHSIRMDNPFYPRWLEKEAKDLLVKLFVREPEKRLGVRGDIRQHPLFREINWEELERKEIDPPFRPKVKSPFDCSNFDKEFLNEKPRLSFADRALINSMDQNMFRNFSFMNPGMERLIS
Mitogen-activated protein kinase 8 (Homo sapiens), sequence (P45983 whole entry): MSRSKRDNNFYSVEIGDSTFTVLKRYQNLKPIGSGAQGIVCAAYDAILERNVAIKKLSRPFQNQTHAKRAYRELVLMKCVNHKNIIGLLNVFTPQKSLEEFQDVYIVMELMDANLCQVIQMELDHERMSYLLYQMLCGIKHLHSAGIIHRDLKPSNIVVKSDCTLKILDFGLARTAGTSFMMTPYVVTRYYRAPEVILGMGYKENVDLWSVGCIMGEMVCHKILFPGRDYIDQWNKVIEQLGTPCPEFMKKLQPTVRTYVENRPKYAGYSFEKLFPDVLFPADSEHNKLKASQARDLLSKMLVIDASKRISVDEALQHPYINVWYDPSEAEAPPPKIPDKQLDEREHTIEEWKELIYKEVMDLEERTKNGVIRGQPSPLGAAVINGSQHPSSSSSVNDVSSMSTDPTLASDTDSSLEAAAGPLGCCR
Mitogen-activated protein kinase 11 (Homo sapiens), sequence (Q15759 whole entry): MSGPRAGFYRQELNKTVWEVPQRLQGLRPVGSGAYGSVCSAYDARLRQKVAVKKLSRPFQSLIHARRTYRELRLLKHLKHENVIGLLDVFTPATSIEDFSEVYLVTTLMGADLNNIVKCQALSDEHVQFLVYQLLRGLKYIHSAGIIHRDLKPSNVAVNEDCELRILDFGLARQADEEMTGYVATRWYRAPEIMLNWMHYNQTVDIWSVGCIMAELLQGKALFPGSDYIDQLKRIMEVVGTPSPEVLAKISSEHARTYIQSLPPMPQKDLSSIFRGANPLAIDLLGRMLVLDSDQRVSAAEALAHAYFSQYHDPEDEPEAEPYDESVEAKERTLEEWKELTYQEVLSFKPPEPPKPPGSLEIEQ

`O=C1NC(=O)C2=C1c1cn(c3ncccc13)CCOCCOCCOCCOCCn1cc2c2cccnc21` returned an EC50 in [1] of 0.39 µM. Also, the Activity in [2] turned out to be 92%; in assay [3] it was 96%; in assay [5], 69%; in assay [6] it was 104%; in assay [7], 72%; in assay [8], 98%. The Activity in [9] was 104%; in [10] it was 85%; in assay [11] it was 88%; in assay [12] it was 99%; in [14] it was 92%; in the assay filed under Bos taurus it was 94%. The Activity in assay [15] turned out to be 97%; in [18], 102%; in [19], 102%. Moreover, the IC50 in assay [4], in [13] and in assay [17] was over 10 µM each time. In [16], this compound gave an Of control of 63%.
Compound `O=C1NC(=O)C2=C1c1cn(c3ncccc13)CCOCCOCCOCCn1cc2c2cccnc21` showed an EC50 in [1] of 0.06 µM. For the same compound, the Activity in [20] is 78%; in assay [21], 92%; in assay [2] it was 99%; in assay [3], 90%; in assay [22] it was 106%; in assay [5], 15%. Further, the Activity in assay [7] worked out at 67%; in assay [9], 105%; in assay [10] it was 87%; in assay [23], 21%; in [11] it was 71%; in assay [12], 88%. For the same compound, the Activity in the assay listed under Bos taurus was 88%; in assay [15], 76%; in [18], 105%; in assay [19] it was 97%. The IC50 in assay [4], in [13] and in assay [17] was over 10 µM each time.
